The record followed here is ChEMBL document CHEMBL1136963, “Sesterterpenes as tubulin tyrosine ligase inhibitors. First insight of structure-activity relationships and discovery of new lead” (J Med Chem, 2009).

Active and inactive are the calls of the source. The rule behind the calls is not given here.

The target in one data set is Albumin (Bos taurus, UniProt P02769). Put plainly: Binding affinity to bovine serum albumin by surface plasmon resonance. The class given is ADME. The conditions noted are these: cattle, isolated protein. A digest of the protocol:
(§1)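 Biacore SPR. TTL and BSA each amine-coupled (100 µg/mL in 10 mM sodium acetate, pH 5.0) to 8-12 kRU, with an unmodified reference surface. Running buffer 10 mM NaH2PO4, 150 mM NaCl, 0.5% DMSO, pH 7.4. Five-point 2-fold series, typically 0.05-10 µM, in triplicate. 25 °C, 50 µL/min, 60 s association, 200 s dissociation. Double-referenced. KD fitted from at least 10 curves.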

A further data set has as its target T1, Tubulin--tyrosine ligase (Homo sapiens, UniProt Q8NG68).
T1 sequence (Q8NG68 whole entry): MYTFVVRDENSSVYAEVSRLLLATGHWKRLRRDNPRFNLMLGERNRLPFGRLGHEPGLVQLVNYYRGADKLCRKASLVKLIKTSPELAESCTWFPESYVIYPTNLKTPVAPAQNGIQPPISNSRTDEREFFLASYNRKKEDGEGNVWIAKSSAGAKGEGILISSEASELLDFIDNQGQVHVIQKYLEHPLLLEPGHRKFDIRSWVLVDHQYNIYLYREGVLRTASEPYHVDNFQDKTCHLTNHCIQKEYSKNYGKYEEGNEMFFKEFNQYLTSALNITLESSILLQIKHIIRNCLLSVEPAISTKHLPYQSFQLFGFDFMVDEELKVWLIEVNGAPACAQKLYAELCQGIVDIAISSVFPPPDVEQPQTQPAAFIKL
Kind of data set: Binding affinity to TTL by surface plasmon resonance. The method, boiled down: as §1
On the technique in general: Surface plasmon resonance follows binding to a sensor surface in real time, without labels.

The subject of a further data set is MCF7. Put plainly: Cytotoxicity against human MCF7 cells up to >100 uM after 24 to 48 hrs by MTT assay. The class given is functional, cell-based.
Another data set relates to J774.A1. Kind of data set: Cytotoxicity against mouse J774A1 cells up to >100 uM after 24 to 48 hrs by MTT assay. The class given is functional, cell-based. For orientation: Tetrazolium dyes change colour on reduction, which living cells bring about.
The test system of the next data set is HEK293. Kind of data set: Cytotoxicity against HEK293 cells up to >100 uM after 24 to 48 hrs by MTT assay. The class given is functional, cell-based. The conditions noted are these: Homo sapiens.
Data set [1] deals with T2, Tubulin--tyrosine ligase (Homo sapiens) (UniProt Q8NG68).
T2 sequence (whole entry): T1 sequence (Q8NG68 whole entry)
Kind of data set: Inhibition of TTL in human MCF7 cells assessed as increase in delta2-tubulin level at 100 uM after 24 to 48 hrs by Western blot. The class given is cell-based. The method, boiled down:
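MCF-7 cells were grown in DMEM with 10% FBS at 37 °C, 5% CO2, seeded at 4 × 10^5 per well, and treated 24 h later with or without 100 µM compound for 24 and 48 h. NP-40 lysates (20 µg protein, Bradford) were run on 10% SDS-PAGE and blotted. Membranes were probed overnight at 4 °C with rabbit polyclonal anti-Δ2-α-tubulin.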
(A western blot detects proteins with antibodies after separation by electrophoresis.)

Chain of Albumin (P02769 whole entry): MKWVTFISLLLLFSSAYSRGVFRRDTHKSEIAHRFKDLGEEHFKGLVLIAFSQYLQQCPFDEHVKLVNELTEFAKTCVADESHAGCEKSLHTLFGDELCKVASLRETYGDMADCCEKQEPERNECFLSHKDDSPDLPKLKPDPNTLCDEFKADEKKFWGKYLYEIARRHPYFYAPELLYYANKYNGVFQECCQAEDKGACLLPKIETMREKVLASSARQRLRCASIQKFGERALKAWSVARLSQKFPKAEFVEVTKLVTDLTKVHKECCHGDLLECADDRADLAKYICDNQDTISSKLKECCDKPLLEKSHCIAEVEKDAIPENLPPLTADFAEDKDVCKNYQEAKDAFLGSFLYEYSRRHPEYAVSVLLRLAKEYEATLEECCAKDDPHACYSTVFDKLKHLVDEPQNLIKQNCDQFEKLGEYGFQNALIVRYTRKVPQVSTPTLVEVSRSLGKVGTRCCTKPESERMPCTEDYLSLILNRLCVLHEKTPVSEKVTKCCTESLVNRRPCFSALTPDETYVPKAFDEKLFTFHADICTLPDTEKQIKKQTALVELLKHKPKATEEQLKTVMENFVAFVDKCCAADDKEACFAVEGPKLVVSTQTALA

Regarding `C=C(CC[C@@H]1[C@@]2(C)CCC[C@@](C)(CO)[C@@H]2[C@@H](O)C[C@@]1(C)O)[C@@H](O)[C@@H](O)C1OC(=O)C=C1C` (stereo in doubt; 23) [listing 1 of 2 here], on Albumin, the Activity entry was “Not Active”.

Turning to `CC1=CC(=O)O/C1=C\C=C(/C)CC[C@@H]1[C@@]2(C)CCC[C@@](C)(C=O)[C@@H]2[C@@H](O)C[C@@]1(C)O`, binding at Tubulin--tyrosine ligase was characterised by a dissociation constant (Kd) of 200 nM. Moreover, the outcome in the data set on MCF7, with J774.A1 and in the data set with HEK293 was inactive. Further, the Activity entry at Albumin is recorded as “Not Active”.

Consider `CC1=CC(=O)O[C@@H]1[C@@H](O)/C=C(\C)CC[C@@H]1[C@@]2(C)CCC[C@@](C)(C=O)[C@@H]2[C@@H](O)C[C@@]1(C)O`, for which, on Tubulin--tyrosine ligase, the equilibrium dissociation constant (Kd) (usually the free concentration of one partner at which half of the binding sites on the other are occupied at equilibrium, for simple one-to-one binding) was found to be 3000 nM. Besides, the result in the data set on MCF7, in the data set with J774.A1 and in the data set on HEK293 was inactive. For the same compound, on Albumin, the Activity result is “Not Active”.

In the case of `CC1=CC(=O)O/C1=C\C=C(/C)CC[C@@H]1[C@@]2(C)CCC[C@@](C)(C(=O)O)[C@@H]2[C@@H](O)C[C@@]1(C)O`, binding at Tubulin--tyrosine ligase was put at a Kd of 93 nM. For the same compound, the result with MCF7, in the data set with J774.A1 and in the data set on HEK293 was inactive. Also, the Activity result on Albumin is “Not Active”.

`CC1=CC(=O)O[C@@H]1[C@@H](O)/C=C(\C)CC[C@@H]1[C@@]2(C)CCC[C@@]3(C)C(=O)O[C@@H](C[C@@]1(C)O)[C@H]23`: the result in the data set with MCF7, in the data set on J774.A1 and in the data set with HEK293 was inactive. Moreover, on Albumin, the Activity entry was “Not Active”. The result in data set [1] was Active.

`CC1=CC(=O)O[C@@H]1[C@@H](O)/C=C(\C)CC[C@@H]1[C@@]2(C)CCC[C@@](C)(C(=O)O)[C@@H]2[C@@H](O)C[C@@]1(C)O`: the Kd on Tubulin--tyrosine ligase stood at 3000 nM. For the same compound, the result with MCF7, in the data set with J774.A1 and in the data set with HEK293 was inactive. For the same compound, at Albumin, the Activity entry is recorded as “Not Active”.

With `C=C1C[C@H](O)[C@H]2[C@](C)(CO)CCC[C@]2(C)[C@H]1CC/C(C)=C/[C@H](O)[C@H]1OC(=O)C=C1C`, the Kd at Tubulin--tyrosine ligase was determined as 2000 nM. The outcome with MCF7, in the data set with J774.A1 and in the data set on HEK293 was inactive. Further, the Activity entry on Albumin is on record as “Not Active”.

For the compound `C=C1C[C@@H]2OC[C@]3(C)CCC[C@](C)([C@H]1CC/C(C)=C/C[C@H]1OC(=O)C=C1C)[C@@H]23`, the dissociation constant (Kd) at Tubulin--tyrosine ligase came out at 8700 nM. In addition, the outcome in the data set with MCF7, in the data set with J774.A1 and in the data set on HEK293 was inactive. In addition, the Activity result on Albumin is given as “Not Active”.

For `C=C(CC[C@@H]1[C@@]2(C)CCC[C@@](C)(CO)[C@@H]2[C@@H](O)C[C@@]1(C)O)[C@@H](O)[C@@H](O)C1OC(=O)C=C1C` (stereo in doubt; 22), the result in the data set on MCF7, in the data set on J774.A1 and in the data set on HEK293 was inactive.

Compound `CC1=CC(=O)O[C@@H]1C/C=C(\C)CC[C@@H]1[C@@]2(C)CCC[C@@](C)(C=O)[C@@H]2[C@@H](O)C[C@@]1(C)O` returned a Kd on Tubulin--tyrosine ligase of 810 nM. The outcome in the data set on MCF7, with J774.A1 and with HEK293 was inactive. The Activity entry at Albumin is “Not Active”.

Consider `COC(=O)[C@]1(C)CCC[C@@]2(C)[C@H]1[C@@H](O)C[C@@](C)(O)[C@@H]2CC/C(C)=C/[C@H](O)[C@H]1OC(=O)C=C1C`, for which binding on Tubulin--tyrosine ligase was characterised by a dissociation constant (Kd) of 6200 nM. The result in the data set with MCF7, in the data set with J774.A1 and in the data set on HEK293 was inactive. Further, at Albumin, the Activity entry is listed as “Not Active”.

For the compound `CC1=CC(=O)O[C@@H]1[C@@H](O)/C=C(\C)CC[C@@H]1[C@@]2(C)CCCC(C)(C)[C@@H]2[C@@H](O)C[C@@]1(C)O`, the outcome in the data set on MCF7, in the data set on J774.A1 and in the data set on HEK293 was inactive. For the same compound, the Activity result at Albumin was “Not Active”.

With `C=C(CC[C@@H]1[C@@]2(C)CCC[C@@](C)(CO)[C@@H]2[C@@H](O)C[C@@]1(C)O)[C@@H](O)[C@@H](O)C1OC(=O)C=C1C` (stereo in doubt; 23) [listing 2 of 2 here], the outcome in the data set with MCF7, in the data set on J774.A1 and in the data set with HEK293 was inactive.

For `C=C(CC[C@@H]1[C@@]2(C)CCC[C@@](C)(C=O)[C@@H]2[C@@H](O)C[C@@]1(C)O)[C@@H](O)[C@@H](O)C1OC(=O)C=C1C` (some centres undefined), the result with MCF7, with J774.A1 and in the data set with HEK293 was inactive. For the same compound, the Activity entry at Albumin is on record as “Not Active”.

`CC1=CC(=O)O/C1=C\C=C(/C)CC[C@@H]1[C@@]2(C)CCC[C@@]3(C)C(O)O[C@@H](C[C@@]1(C)O)[C@H]23` (some centres undefined) came in with a Kd on Tubulin--tyrosine ligase of 480 nM. For the same compound, the result with MCF7, in the data set on J774.A1 and in the data set on HEK293 was inactive. The Activity result at Albumin is “Not Active”.

On to `CC1=CC(=O)O[C@@H]1C/C=C(\C)CC[C@@H]1[C@@]2(C)CCC[C@@](C)(CO)[C@@H]2[C@@H](O)C[C@@]1(C)O`, for which binding at Tubulin--tyrosine ligase was characterised by a dissociation constant (Kd) of 72 nM. The result in the data set with MCF7, in the data set with J774.A1 and in the data set on HEK293 was inactive. For the same compound, the Activity result at Albumin is recorded as “Not Active”.

Take `CC1=CC(=O)O[C@@H]1[C@@H](O)/C=C(\C)CC[C@@H]1[C@@]2(C)CCC[C@@]3(C)CO[C@@H](C[C@@]1(C)O)[C@@H]32`: the outcome in the data set on MCF7, in the data set with J774.A1 and in the data set with HEK293 was inactive. The Activity entry at Albumin is given as “Not Active”.

`CC1=CC(=O)O/C1=C\C=C(/C)CC[C@@H]1[C@@]2(C)CCC[C@@]3(C)C(=O)O[C@@H](C[C@@]1(C)O)[C@H]23` returned a Kd on Tubulin--tyrosine ligase of 150 nM. In addition, the outcome with MCF7, with J774.A1 and with HEK293 was inactive. Also, the Activity result at Albumin is listed as “Not Active”.

For `CCO[C@H]1O[C@H]2C[C@@](C)(O)[C@H](CC/C(C)=C/C[C@H]3OC(=O)C=C3C)[C@@]3(C)CCC[C@]1(C)[C@H]23`, binding at Tubulin--tyrosine ligase was characterised by a dissociation constant (Kd) of 73 nM. For the same compound, the result in the data set with MCF7, in the data set on J774.A1 and in the data set on HEK293 was inactive. In addition, the Activity result on Albumin was “Not Active”.

Turning to `CC1=CC(=O)OC1C/C=C(\C)CC[C@@H]1[C@@]2(C)CCC[C@@](C)(C(=O)O)[C@@H]2[C@@H](O)C[C@@]1(C)O` (some centres undefined), the Kd on Tubulin--tyrosine ligase came out at 7 nM. In addition, the outcome in the data set on MCF7, in the data set on J774.A1 and with HEK293 was inactive. Besides, the Activity entry on Albumin is listed as “Not Active”.

`CC1=CC(=O)O/C1=C\C=C(/C)CC[C@@H]1[C@@]2(C)CCC[C@@](C)(CO)[C@@H]2[C@@H](O)C[C@@]1(C)O` showed a Kd at Tubulin--tyrosine ligase of 110 nM. Also, the outcome with MCF7, in the data set with J774.A1 and with HEK293 was inactive. On Albumin, the Activity result is “Not Active”.

Compound `C=C1C[C@H](O)[C@@H]2[C@](C)(CCC[C@@]2(C)C=O)[C@H]1CC/C(C)=C/[C@H](O)[C@H]1OC(=O)C=C1C` showed a Kd on Tubulin--tyrosine ligase of 3300 nM. Further, the outcome in the data set with MCF7, in the data set with J774.A1 and with HEK293 was inactive. In addition, on Albumin, the Activity entry is recorded as “Not Active”.

`CCO[C@H]1O[C@H]2C[C@@](C)(O)[C@H](CC/C(C)=C/[C@H](O)[C@H]3OC(=O)C=C3C)[C@@]3(C)CCC[C@]1(C)[C@H]23` registered a Kd on Tubulin--tyrosine ligase of 960 nM. Further, the outcome with MCF7, with J774.A1 and in the data set with HEK293 was inactive. Besides, the Activity result at Albumin was “Not Active”.

In turn, `CC1=CC(=O)O[C@@H]1[C@@H](O)/C=C(\C)CC[C@@H]1[C@@]2(C)CCC[C@@](C)(CO)[C@@H]2[C@@H](O)C[C@@]1(C)O` returned a Kd at Tubulin--tyrosine ligase of 4700 nM. Also, the result with MCF7, in the data set on J774.A1 and in the data set with HEK293 was inactive. Moreover, the Activity entry at Albumin is reported as “Not Active”.
